# Reference: ChEMBL document CHEMBL2439985, “Multifunctional cyclic D,L-α-peptide architectures stimulate non-insulin dependent glucose uptake in skeletal muscle cells and protect them against oxidative stress” (J Med Chem, 2013)
# Active and inactive are the calls of the source. The calls are words filed in the database; no cut-off is given here.
# Experiments:
# L6 [1] = test: Effect on total GLUT1 level in rat L6 cells at 2 mM after 30 mins by Western blotting analysis; type: functional, cell-based
# L6 [2] = test: Effect on human myc epitope-tagged total GLUT4 level overexpressed in rat L6 cells at 2 mM after 30 mins by Western blotting analysis; type: functional, cell-based
# Method in brief: (§1)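 Whole-cell lysates of GLUT1myc- or GLUT4myc-overexpressing L6 myotubes were made after the same treatments as in the surface assay. Western blots were run for total transporter content.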
# L6 [3] = test: Antiapoptotic activity in rat L6 cells assessed as suppression of 23.5 mM D-glucose-induced JNK-54 phosphorylation at 2 mM after 30 mins by Western blot analysis; type: functional, cell-based
# [4] = biological target: T1, Solute carrier family 2, facilitated glucose transporter member 1 (Homo sapiens) (UniProt P11166); test: Induction of human myc epitope-tagged GLUT1 translocation to plasma membrane overexpressed in rat L6 cells at 2 mM after 30 mins by immunocolorimetric analysis in presence of 23.5 mM D-glucose; type: cell-based
# T1 sequence (whole entry): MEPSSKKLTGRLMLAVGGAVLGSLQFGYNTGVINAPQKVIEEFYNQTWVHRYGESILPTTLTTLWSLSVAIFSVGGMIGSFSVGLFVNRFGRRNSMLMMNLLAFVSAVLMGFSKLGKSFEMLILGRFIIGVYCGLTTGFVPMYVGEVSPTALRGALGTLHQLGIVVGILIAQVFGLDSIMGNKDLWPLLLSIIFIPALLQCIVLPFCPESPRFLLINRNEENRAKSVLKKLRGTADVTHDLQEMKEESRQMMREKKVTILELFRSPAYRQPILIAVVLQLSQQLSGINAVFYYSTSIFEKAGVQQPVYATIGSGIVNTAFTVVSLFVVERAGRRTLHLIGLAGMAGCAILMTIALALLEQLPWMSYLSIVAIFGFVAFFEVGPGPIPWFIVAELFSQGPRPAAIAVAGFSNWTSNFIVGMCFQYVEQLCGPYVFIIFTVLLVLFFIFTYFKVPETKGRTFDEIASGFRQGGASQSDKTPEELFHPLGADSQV
# Method in brief: (§2)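 L6 myotubes overexpressing GLUT1myc or GLUT4myc were held 9 h in serum-free αMEM with 0.5% BSA and 23.5 mM glucose. They received peptide (25 μM) or 0.1% DMSO over the last 8 h, and insulin (100 nM) or ALA (2 mM) over the last 30 min. Live cells were labelled with anti-c-Myc (1:200) and fixed in 3% formaldehyde. HRP anti-rabbit IgG (1:2000) and OPD were added, and absorbance was read at 492 nm.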
# L6 [5] = test: Effect on total GLUT4 level in rat L6 cells at 2 mM after 30 mins by Western blotting analysis; type: functional, cell-based
# L6 [6] = test: Antihyperglycemic activity in rat L6 cells assessed as increase in [3H]dGlc uptake at 2 mM after 30 mins by liquid scintillation counting analysis; type: functional, cell-based
# Method in brief: (§3)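 Differentiated L6 myotubes were preincubated 24 h in αMEM with 2% FCS and 5.5 or 23.5 mM D-glucose, then switched to FCS-free medium with 0.5% BSA 4 h before the assay. Peptide was given for 12 h or ALA for 30 min, vehicle 0.1% DMSO. After PBS rinses, cells took up 0.1 mM dGlc plus [3H]dGlc (1.3 μCi mL−1) for 5 min at room temperature. Cells were lysed in 0.1% SDS and counted by scintillation. Uptake is expressed as % of the DMSO basal rate.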
# L6 [7] = test: Antiapoptotic activity in rat L6 cells assessed as suppression of 23.5 mM D-glucose-induced JNK-46 phosphorylation at 2 mM after 30 mins by Western blot analysis; type: functional, cell-based
# L6 [8] = test: Cytoprotective activity in rat L6 cells assessed as increase in glucose oxidase-reduced cell survival at 2 mM incubated for 30 mins prior to glucose oxidase challenge measured after 5 hrs by MTT assay in presence of 23.5 mM D-glucose; type: functional, cell-based
# Method in brief: (§4)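 L6 myotubes were kept 7 days in 23.5 mM glucose. They were pretreated with peptide (25 μM, 12 h) or ALA (2 mM, 30 min), vehicle 0.1% DMSO, at 37 °C. Glucose oxidase (50 mU mL−1) was then added for 5 h to generate H2O2. Viability was read by MTT.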
# L6 [9] = test: Antioxidant activity in rat L6 cells assessed as trolox equivalents of ABTS free radical scavenging activity at 2 mM after 2 hrs by ELISA reader analysis in presence of 23.5 mM D-glucose; type: functional, cell-based
# Method in brief: (§5)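 L6 myotubes in αMEM with 2% FCS and 5.5 or 23.5 mM glucose were treated with peptide (25 μM, 12 h) or ALA (2 mM, 2 h), vehicle 0.1% DMSO. Cells were lysed (Tris pH 7.5, NaCl, NP-40) through three freeze-thaw cycles and centrifuged. Lysates were assayed for metmyoglobin/H2O2-driven ABTS•+ formation. Results are Trolox equivalents per mg protein from a Trolox standard curve, with protein by Bradford.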
# L6 [10] = test: Antihyperglycemic activity in rat L6 cells assessed as increase in [3H]dGlc uptake at 25 uM after 30 mins by liquid scintillation counting analysis; type: functional, cell-based
# L6 [11] = test: Effect on human myc epitope-tagged total GLUT1 level overexpressed in rat L6 cells at 2 mM after 30 mins by Western blotting analysis; type: functional, cell-based; method in brief: as §1
# [12] = Potency index, ratio of Histidine EC50 to compound EC50 for inhibition of H2O2-induced ROS production; type: functional
# [13] = Antioxidant activity assessed as inhibition of H2O2-induced ROS production by DCFH assay; type: functional
# Method in brief: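 DCFH oxidation assay: H2O2 (0.5 mM) was incubated with DCFH with or without the test agent, and the DCF formed was read fluorometrically. Free His and Trolox served as controls.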
# L6 [14] = test: Effect on human myc epitope-tagged total GLUT1 level overexpressed in rat L6 cells at 25 uM after 8 hrs by Western blotting analysis; type: functional, cell-based; method in brief: as §1
# L6 [15] = test: Cytoprotective activity in rat L6 cells assessed as increase in glucose oxidase-reduced cell survival at 25 uM incubated for 12 hrs prior to glucose oxidase challenge measured after 5 hrs by MTT assay in presence of 23.5 mM D-glucose; type: functional, cell-based; method in brief: as §4
# L6 [16] = test: Antiapoptotic activity in rat L6 cells assessed as suppression of 23.5 mM D-glucose-induced JNK-46 phosphorylation at 25 uM after 8 hrs by Western blot analysis; type: functional, cell-based
# Method in brief: (§6)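 L6 myotubes held 7 days in 23.5 mM glucose medium, then exposed to peptide for 8 h or ALA for 3 h. Whole-cell lysates were made in ice-cold lysis buffer, and 5−60 μg protein was run on 10−12% SDS-PAGE. Blots were probed for total and phosphorylated JNK (p-54, p-46) and α-tubulin. Band densities were normalized to total JNK. Two-tailed Student's t test.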
# L6 [17] = test: Antihyperglycemic activity in rat L6 cells assessed as increase in [3H]dGlc uptake at 25 uM after 6 to 12 hrs by liquid scintillation counting analysis; type: functional, cell-based
# L6 [18] = test: Antihyperglycemic activity in rat L6 cells assessed as increase in [3H]dGlc uptake after 12 hrs by liquid scintillation counting analysis; type: functional, cell-based; method in brief: as §3
# L6 [19] = test: Antiapoptotic activity in rat L6 cells assessed as suppression of 23.5 mM D-glucose-induced JNK-54 phosphorylation at 25 uM after 8 hrs by Western blot analysis; type: functional, cell-based; method in brief: as §6
# L6 [20] = test: Effect on total GLUT4 level in rat L6 cells at 25 uM after 8 hrs by Western blotting analysis; type: functional, cell-based
# [21] = Antioxidant activity assessed as inhibition of H2O2-induced hydroxyl radical formation by EPR spectroscopic analysis in presence of Fe2+; type: functional
# Method in brief: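 Hydroxyl radicals came from a Fenton reaction: H2O2 (10 mM), FeSO4·7H2O (10 mM) and DMPO spin trap (40 mM), with peptide at 1−1000 μM. Samples were diluted in 15 mM phosphate buffer, pH 7.4, and read immediately by EPR. The spin-adduct signal was integrated.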
# L6 [22] = test: Potency index, ratio of compound activity to ALA activity for increase in [3H]dGlc uptake in rat L6 cells; type: functional
# Method in brief: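 L6 myotubes (differentiated in αMEM, 2% FCS) preincubated 24 h in 23.5 mM D-glucose, then 4 h serum-free with 0.5% BSA. Peptide at increasing concentrations for 12 h, or ALA 2 mM for 30 min; vehicle 0.1% DMSO. Uptake: 0.1 mM dGlc plus [3H]dGlc 1.3 μCi/mL in PBS pH 7.4, 5 min RT; SDS lysis, scintillation counting, % of vehicle basal. Ratio compares concentrations giving similar uptake.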
# [23] = biological target: T2, Solute carrier family 2, facilitated glucose transporter member 4 (Homo sapiens) (UniProt P14672); test: Induction of human myc epitope-tagged GLUT4 translocation to plasma membrane overexpressed in rat L6 cells at 25 uM after 8 hrs by immunocolorimetric analysis in presence of 23.5 mM D-glucose relative to insulin; type: cell-based; method in brief: as §2
# T2 sequence (whole entry): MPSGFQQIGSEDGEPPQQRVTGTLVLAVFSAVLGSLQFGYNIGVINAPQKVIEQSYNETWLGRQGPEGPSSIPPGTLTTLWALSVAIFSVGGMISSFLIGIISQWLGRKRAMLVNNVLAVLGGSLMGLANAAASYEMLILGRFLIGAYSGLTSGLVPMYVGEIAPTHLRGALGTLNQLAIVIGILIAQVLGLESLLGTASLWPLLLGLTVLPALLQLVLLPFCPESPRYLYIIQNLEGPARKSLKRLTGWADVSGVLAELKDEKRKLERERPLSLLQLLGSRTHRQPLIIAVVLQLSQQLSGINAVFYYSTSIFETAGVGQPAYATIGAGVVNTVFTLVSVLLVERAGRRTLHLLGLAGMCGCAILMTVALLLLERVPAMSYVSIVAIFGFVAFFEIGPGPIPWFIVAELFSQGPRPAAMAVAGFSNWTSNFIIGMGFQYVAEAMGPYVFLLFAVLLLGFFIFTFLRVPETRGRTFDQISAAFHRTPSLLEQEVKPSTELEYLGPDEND
# L6 [24] = test: Antioxidant activity in rat L6 cells assessed as trolox equivalents of ABTS free radical scavenging activity at 25 uM after 12 hrs by ELISA reader analysis in presence of 23.5 mM D-glucose; type: functional, cell-based; method in brief: as §5
# L6 [25] = test: Antihyperglycemic activity in rat L6 cells assessed as increase in [3H]dGlc uptake at 5 uM after 12 hrs by liquid scintillation counting analysis; type: functional, cell-based; method in brief: as §3
# L6 [26] = test: Effect on human myc epitope-tagged total GLUT4 level overexpressed in rat L6 cells at 25 uM after 8 hrs by Western blotting analysis; type: functional, cell-based; method in brief: as §1
# [27] = Antioxidant activity assessed as inhibition of H2O2-induced hydroxyl radical formation by EPR spectroscopic analysis in absence of Fe2+; type: functional
# [28] = biological target: T1, Solute carrier family 2, facilitated glucose transporter member 1 (Homo sapiens); test: Induction of human myc epitope-tagged GLUT1 translocation to plasma membrane overexpressed in rat L6 cells at 25 uM after 8 hrs by immunocolorimetric analysis in presence of 23.5 mM D-glucose; type: cell-based; method in brief: as §2
# L6 [29] = test: Effect on total GLUT1 level in rat L6 cells at 25 uM after 8 hrs by Western blotting analysis; type: functional, cell-based
# [30] = Drug degradation in H2O2 solution at 2.7 mM after 1 month by HPLC/MS/NMR analysis in presence of Fe2+; type: physicochemical; settings: H2O2 solution with Fe2+; read-out: Drug degradation
# [31] = Induction of self-assembly of the compound in phosphate buffer at 100 uM after 2 days by uranyl acetate staining-based TEM analysis; type: physicochemical; settings: 48 h
# Method in brief: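 Peptide (100 μM) was aged 2 days in phosphate buffer and negatively stained 30 s with 2% uranyl acetate. Nanotube formation was examined by TEM at 120 kV.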
compound,measurement,setting,value
O=C(O)CCCCC1CCSS1 (configuration not stated),Activity,L6 [1],inactive
same,Activity,L6 [2],inactive
same,Activity,L6 [3],Active
same,Activity,[4],Active
same,Activity,L6 [5],inactive
same,Activity,L6 [6],Active
same,Activity,L6 [7],Active
same,Activity,L6 [8],Active
same,Activity,L6 [9],Active
same,Activity,L6 [10],inactive
same,Activity,L6 [11],inactive
NCCCC[C@H]1NC(=O)[C@H](Cc2c[nH]cn2)NC(=O)[C@@H](Cc2c[nH]c3ccccc23)NC(=O)[C@H](Cc2c[nH]c3ccccc23)NC(=O)[C@@H](Cc2c[nH]cn2)NC(=O)[C@H](Cc2c[nH]cn2)NC(=O)[C@@H](Cc2c[nH]cn2)NC(=O)[C@H](CO)NC1=O,Ratio EC50,[12],30
same,EC50,[13],200 nM
NCCCC[C@H]1NC(=O)[C@H](Cc2c[nH]cn2)NC(=O)[C@@H](Cc2c[nH]c3ccccc23)NC(=O)[C@H](Cc2c[nH]c3ccccc23)NC(=O)[C@@H](Cc2c[nH]cn2)NC(=O)[C@H](Cc2c[nH]cn2)NC(=O)[C@@H](Cc2c[nH]cn2)NC(=O)[C@H](Cc2c[nH]cn2)NC1=O,Activity,L6 [14],inactive
same,Ratio EC50,[12],15
same,Activity,L6 [15],Active
same,Activity,L6 [16],Active
same,Activity,L6 [17],Active
same,Activity,L6 [18],Dose-dependent effect
same,Activity,L6 [19],Active
same,Activity,L6 [20],inactive
same,inhibition,[21],Dose-dependent effect
same,Ratio,L6 [22],80
same,Activity,[23],60%
same,Activity,L6 [24],Active
same,Activity,L6 [25],Active
same,Activity,L6 [26],inactive
same,inhibition,[27],Active
same,Activity,[28],Active
same,Activity,L6 [29],inactive
Cc1c(C)c2c(c(C)c1O)CCC(C)(C(=O)O)O2 (configuration not stated) [TROLOX],EC50,[13],350 nM
NCCCC[C@H]1NC(=O)[C@H](Cc2c[nH]cn2)NC(=O)[C@@H](Cc2c[nH]cn2)NC(=O)[C@H](Cc2c[nH]cn2)NC(=O)[C@@H](Cc2c[nH]cn2)NC(=O)[C@H](Cc2c[nH]c3ccccc23)NC(=O)[C@@H](Cc2c[nH]c3ccccc23)NC(=O)[C@H](Cc2c[nH]cn2)NC1=O,degraded at 730.5 h,[30],< 5%
same,EC50,[21],3000 nM
same,Activity,[31],Active
same,EC50,[13],400 nM
N[C@@H](Cc1c[nH]cn1)C(=O)O [HISTIDINE],EC50,[21],100000 nM
same,EC50,[13],6000 nM
